From the EternaBench riboswitch data come the findings set out here.

This series has as its system MS2 coat protein. Briefly: apparent Kd, MS2 coat protein; higher = weaker binding; RNA-MaP array; FMN 200 µM where present. A digest of the protocol:
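In 100 mM Tris-HCl pH 7.5, 80 mM KCl, 4 mM MgCl2, BSA, DTT, yeast tRNA and Tween-20, SNAP-549-labelled MS2 coat protein was titrated from 0.7 or 1.5 nM, doubling to 3 µM, over designs transcribed by stalled E. coli RNA polymerase on Illumina sequencing-chip clusters. This was done first without ligand, then with ligand held constant. After green signal was normalised to red-channel RNA signal and control-cluster median Fmax, the apparent Kd was taken as the median of filtered per-cluster binding-curve fits.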

Where [1] appears, read: designed as: ON switch for flavin mononucleotide, no ligand.
Where [2] appears, read: ligand present: flavin mononucleotide, designed as: ON switch for flavin mononucleotide.
[3] abbreviates: designed as: OFF switch for flavin mononucleotide, no ligand.
The mark [4] stands for this setting: ligand present: flavin mononucleotide, designed as: OFF switch for flavin mononucleotide.

For orientation: apparent Kd means the concentration giving half-maximal binding under the conditions of the assay. With “GCAAAGCCUGACAUGAGGAUCACCCAUGUUAGAUUGUUAUGUCAGGAUAUUGUCUAGCAACUAGACAAGAAGGGAUGCUUUGCC”, the “apparent Kd” value runs as follows: under setting [1], 0.603 µM; under setting [2], 0.0509 µM.

For “AUUACAUGAGGAUCACCCAUGUACAGAACGUUUCAUUACAGUGAGGAUAUACGAAAUGUAAAAGCGUAGAAGGCACUGGGUACA”, the “apparent Kd” value came to 0.0295 µM under setting [1] and 0.0222 µM under setting [2].

As for “UGUUGGAGCGAGAAGGGACGAUGGGAAGCUGUAAGCUGGCACUGUAGACAUGAGGAUCACCCAUGUCAGGAUAUUGCCGAACUA”, the “apparent Kd” value runs as follows: under setting [3], 0.00598 µM; under setting [4], 0.0102 µM.

Consider “GUGACGAUGUAAGGAUAUGCUGAGGAAUACUCAGCAGAAGGUACAUGAGGAUCACCCAUGUAAAUAAUAAUAAAUAAACGUCAC”, for which the “apparent Kd” value was 0.0152 µM under setting [3] and 0.0241 µM under setting [4].

For the sequence “CCACGUCACAUGAACAUGAGGAUCACCCAUGUAAAUUCUCAUGAGGAUAUGGAUCCUAAUUGGAUCCAGAAGGCGUGGACGUGG”, the “apparent Kd” value by setting is: under setting [1], 1.07 µM; under setting [2], 0.461 µM.

Take “GAGUGGUAAAGAGGAUAUGCAUUGUUAUUAAAUGCAGAAGGUUUUAACAUGAGGAUCACCCAUGUAGGACUAUUCCUGUGUUUC”: the “apparent Kd” value turned out to be 0.0148 µM under setting [1] and 0.0122 µM under setting [2].

As for “UCGCUGCGAGGAUAUACAUGAGGAUCACCCAUGUGCGGGUCCGGGUUUUCGUCCAUUAGUAGAAGGCGCAGUGA”, the “apparent Kd” value under setting [3] amounted to 0.369 µM and the “apparent Kd” value under setting [4] stood at 0.0465 µM.

With “CCAUCAGCGGGCGUAUCGGUUGGACAUGAGGAUCACCCAUGUAGAAGGACAGGUGUAUUUCGGCUGUAGGAUAUACAUUUGGUG”, the “apparent Kd” value reads like this: under setting [3], 0.026 µM; under setting [4], 0.0799 µM.

Take “AAUCCACAUGAGGAUCACCCAUGUCAGGAUAUCGCGCGCGCGUUUUCGGUCUUUCGCGCGAGAAGGGACGGCUG”: the “apparent Kd” value by setting is: under setting [3], 0.0177 µM; under setting [4], 0.0235 µM.

As to “CCGUGGCAAGGAUAUACGUAGGAGAGGAAGGCAAGAGAAGGACAUGAGGAUCACCCAUGUAGAAGGUGCAGAUC”, the “apparent Kd” value by setting is: under setting [3], 0.0565 µM; under setting [4], 0.0565 µM.

Turning to “AGCAGCUCGUCAGGAUAUACGUCACUGCGUCAGCAGUGUGGUAAGAUCACAUGAGGAUCACCCAUGUAGAAGGGACGAGCUGAU”, the “apparent Kd” value is 0.0137 µM under setting [3] and 0.273 µM under setting [4].

As for “GCGAUUAAGUAGAAGGUACGAUAUAAAUCAAUGUAAGGAUAUACUGACAUGAGGAUCACCCAUGUUUAAUUUGUUUACUGUCGC”, the “apparent Kd” value by setting is: under setting [1], 0.00742 µM; under setting [2], 0.00599 µM.

“CGGUGCUGAGGAUAUACAUGAGGAUCACCCAUGUGUGCCAGCUAGAAGACUGGCACUUGUAGAAGGCAGUACUG”: the “apparent Kd” value under setting [3] was 0.0114 µM and the “apparent Kd” value under setting [4] is 0.0205 µM.

“UUAAUAAUACAAGGAUAUCAAUUGUUCUUAAGACAUACAUGAGGAUCACCCAUGUUAAUAUAUGUUGAGAAGGUGUAUUUUCAG”: the “apparent Kd” value is, setting by setting: under setting [1], 0.0357 µM; under setting [2], 0.0267 µM.

For the sequence “UGACAUAUAUAGAAGGGUAUGUGGGAAUUACAUGAGGAUCACCCAUGUUUUAUAGGAUAUGUAUAUAGUUUUUAAUCAAGUUUA”, the “apparent Kd” value reads like this: under setting [3], 0.0351 µM; under setting [4], 0.0269 µM.

As for “AUUAUUGGCUAAGGAUAUGGAUACAUGAGGAUCACCCAUGUAUUUUUUGUGAUCAUAUAAAUGAUCCAGAAGGUAGCUGUUUAU”, the “apparent Kd” value reads like this: under setting [3], 0.0231 µM; under setting [4], 0.0701 µM.

For “CUGUAUCGGUCAGGAUAUGUGCGUAAACUGUGAACAGAAGGGACCGUACAUGAGGAUCACCCAUGUCCGGGACUCCUUAUGCCU”, the “apparent Kd” value came out at 0.0181 µM under setting [3] and 0.0222 µM under setting [4].

In the case of “AAGUUAUUAGGAUAUACUUGUGCGAACCAAACGUUGAUAUUACAUGAGGAUCACCCAUGUAGAAGGAAUAAAAA”, the “apparent Kd” value runs as follows: under setting [3], 0.0357 µM; under setting [4], 0.0251 µM.

Consider “GUGUAGUCAGGAUAUACAUAGGAAGAGAAGAGAAGAUAAGUACAUGAGGAUCACCCAUGUAGAAGGGACAGUGU”, for which the “apparent Kd” value was found to be 0.0306 µM under setting [3] and 0.0296 µM under setting [4].

Turning to “AUGAAGAAUUAAGGAUAUUGAUUACAUAUGUUUAACAUGAGGAUCACCCAUGUGGGUUGCGGUAUCGAGAAGGUAAAUUAAAAG”, the “apparent Kd” value runs as follows: under setting [1], 0.198 µM; under setting [2], 0.178 µM.
